A selection: hits, their analogues and other compounds. The true share with any hit is near 2.3%.
CD11b adhes enh: CD11b/CD18-fibrinogen binding enhancement | P05107+P11215 | K562 CD11b/CD18 adhesion to fibrinogen, ATPlite luminescence | activation, % at 10 µM | 93,000 compounds, 0.07% hits;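 active means 10 µM primary screen giving 50% or more activity, confirmed by 40% or more on retest at that dose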
Mac1 fbg inh: inhibitors of human CD11b/CD18 binding to fibrinogen. 93,000 compounds, 0.54% hits. inhibition, % at 10 µM. K562 CD11b/CD18 adhesion to fibrinogen, ATPlite luminescence; Mn2+ added to activate the integrin. P05107+P11215;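 active means primary inhibition of 50% or more at 10 µM, then 40% or more on retest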
tolC growth inh: blocks growth of E. coli BW25113 tolC mutant; OD615; growth inhibition, % at 10 µM (by protocol); AID 573; 65,000 compounds, 2.2% hits;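 active means growth inhibition at or above a cutoff equal to the mean over every tested compound plus 3 SD, cut at about 60% in these data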;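 further: growth measured after 20 h incubation at 37 °C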
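signal = optical density read at 615 nm | test system = E. coli ΔtolC::kan strain BW25113 | timing = 20 h compound exposure of bacteria at 37 °C | buffer or medium = LB medium plus 50 µg/mL kanamycin | compound dosing = 10 µM final, single dose | evaluation = % inhibition of E. coli growth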
Ecoli WT expand: growth inhibitors of E. coli BW25113 wild type; OD600 absorbance; growth inhibition, % at 100 µM; 98,000 compounds, 0.15% hits;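 active means growth inhibition above about 50% at one test dose, limit read from the data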;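 further: growth measured after 20 h incubation at 37 °C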
Pyk2 oligo antag: blocks oligomerization of human Pyk2 in cells. 99,000 compounds, 0.83% hits. Q293 cells, Pyk2 FERM NanoBiT luminescence; hits give low values. z-score (the deposit names both 25 µM and 10 µM);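 active means Z-score of -3 or lower, scaled per plate to the spread of control and sample wells; inactive means z-score above -3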;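 further: negative z-score means lost luminescence so less FERM oligomerization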
Hits are given with their value.

For COc1ccc(-c2cn3c(C)c(C(=O)Nc4ccncc4)sc3n2)cc1 the results were CD11b adhes enh inactive, Mac1 fbg inh inactive, tolC growth inh inactive and Ecoli WT expand inactive.
CC(Sc1nc2ccccc2n1C)C(=O)NC(c1ccccc1)c1ccccc1 (stereo unspecified) was read as Pyk2 oligo antag -4.
Screening Cc1ccccc1S(=O)(=O)Cc1ccc(C(=O)N2CCN(c3cccc(C)c3C)CC2)o1 returned CD11b adhes enh inactive, Mac1 fbg inh inactive, tolC growth inh 69.0, Ecoli WT expand inactive and Pyk2 oligo antag inactive.
For Cc1cccc(NC(=O)C2CCN(S(=O)(=O)c3cccc4cccnc34)CC2)n1 the results were CD11b adhes enh inactive, Mac1 fbg inh inactive, tolC growth inh inactive and Ecoli WT expand inactive.
Screening CCOC(=O)Cc1ccc(NC(=O)c2ccc(C(C)(C)C)cc2)cc1 returned CD11b adhes enh inactive, Mac1 fbg inh 98, Ecoli WT expand inactive and Pyk2 oligo antag inactive.
CCc1cccc(NC(=O)Nc2cccs2)c1 was read as CD11b adhes enh inactive, Mac1 fbg inh inactive, tolC growth inh inactive, Ecoli WT expand inactive and Pyk2 oligo antag inactive.
O=C(O)c1ccccc1NS(=O)(=O)c1ccc2c3c(cccc13)C(=O)N2 was read as CD11b adhes enh inactive, Mac1 fbg inh inactive, tolC growth inh inactive, Ecoli WT expand inactive and Pyk2 oligo antag inactive.
Screening COc1ccc2nc(-n3c(O)c(C4=c5ccccc5=NC4=O)[nH]c3=S)sc2c1 returned CD11b adhes enh inactive, Mac1 fbg inh inactive and Pyk2 oligo antag -3.2.
For CCOc1cc(NC(=O)C2CC2)c(OCC)cc1NC(=O)c1ccccn1 the results were CD11b adhes enh inactive, Mac1 fbg inh inactive, tolC growth inh inactive, Ecoli WT expand inactive and Pyk2 oligo antag -3.23.
For Cc1oc2c(CN(C)C)c(O)ccc2c(=O)c1-c1cscn1 the results were CD11b adhes enh inactive, Mac1 fbg inh inactive, tolC growth inh inactive, Ecoli WT expand inactive and Pyk2 oligo antag inactive.
Cc1ccc(OCCn2c(NC(=O)c3ccco3)nc3ccccc32)cc1 was read as CD11b adhes enh inactive, Mac1 fbg inh inactive, tolC growth inh inactive, Ecoli WT expand inactive and Pyk2 oligo antag inactive.
For COc1ccc(C(=O)N2c3cc4c(cc3C(C)=CC2(C)C)OCO4)cc1 the results were CD11b adhes enh inactive, tolC growth inh 74, Ecoli WT expand inactive and Pyk2 oligo antag inactive.
COc1ccc2nc(C)c(C(=O)OCCN(C)C)cc2c1 was read as CD11b adhes enh inactive, Mac1 fbg inh inactive and tolC growth inh inactive.
Screening COc1cccc(OC)c1C(=O)Nc1cc(C)on1 returned Ecoli WT expand inactive and Pyk2 oligo antag inactive.
Cc1cccc2c1N(CCCOc1ccccc1)C(=O)C2=O was read as Ecoli WT expand inactive and Pyk2 oligo antag inactive.
c1ccc(-c2cc3c(ccc4nonc43)nn2)cc1 was read as CD11b adhes enh inactive, Mac1 fbg inh inactive, tolC growth inh inactive, Ecoli WT expand inactive and Pyk2 oligo antag inactive.
For CCOC(=O)c1sc(NC(=O)c2ccccc2)cc1C the results were CD11b adhes enh inactive, Mac1 fbg inh inactive, Ecoli WT expand inactive and Pyk2 oligo antag inactive.
For CC(=O)N(Cc1ccc(F)cc1)C1=C(NCCc2ccccc2)C(=O)c2ccccc2C1=O the results were CD11b adhes enh inactive, Mac1 fbg inh inactive, Ecoli WT expand inactive and Pyk2 oligo antag -3.2.
`O=C(NC(=S)Nc1ccc(S(=O)(=O)NC2CCCCC2)cc1)c1cccs1` gave CD11b adhes enh inactive and Mac1 fbg inh inactive.
`C=C(C)COc1ccc(-c2nc(N)ncc2-c2ccc(OC)cc2)c(O)c1` gave tolC growth inh 86 and Ecoli WT expand inactive.
For CCOc1ccc(CNC(=O)CCCOc2cc(=O)n(C)c3ccccc23)cc1 the results were CD11b adhes enh inactive, Mac1 fbg inh inactive, Ecoli WT expand inactive and Pyk2 oligo antag inactive.
Screening FC(F)(F)c1nc(N2CCCC2)ncc1-c1nnnn1-c1ccc(Cl)cc1 returned CD11b adhes enh inactive, Mac1 fbg inh 55, Ecoli WT expand inactive and Pyk2 oligo antag inactive.
For COc1ccc(N2CCN(CC(=O)Nc3nc4c(s3)CC(C)CC4)CC2)cc1 (stereo unspecified) the results were CD11b adhes enh inactive, Mac1 fbg inh inactive, tolC growth inh 100, Ecoli WT expand inactive and Pyk2 oligo antag inactive.
For O=C(Nc1ccc(C(F)(F)F)cc1)C1CCCN1S(=O)(=O)c1cccc2cccnc12 (stereo unspecified) the results were CD11b adhes enh inactive, Mac1 fbg inh inactive, tolC growth inh 76.0, Ecoli WT expand inactive and Pyk2 oligo antag inactive.
COc1ccc(OC)c(S(=O)(=O)N2CCN(c3c(C)cccc3C)CC2)c1 was read as CD11b adhes enh inactive, Mac1 fbg inh inactive, tolC growth inh 64.9 and Ecoli WT expand inactive.
`O=C(Nc1ccc(-c2cn3ccsc3n2)cc1)c1ccc(F)c(S(=O)(=O)N2CCOCC2)c1` gave CD11b adhes enh inactive, Mac1 fbg inh inactive, tolC growth inh inactive, Ecoli WT expand inactive and Pyk2 oligo antag -3.7.
COc1ccc(O)c(C(=O)CC(=O)c2ccc(F)cc2)c1 was read as CD11b adhes enh inactive, Mac1 fbg inh inactive, tolC growth inh 100.0, Ecoli WT expand inactive and Pyk2 oligo antag inactive.
Cc1nn(C)c(C)c1S(=O)(=O)N1CCCC(C(=O)NCC2COc3ccccc3O2)C1 (stereo unspecified) was read as CD11b adhes enh inactive, Mac1 fbg inh inactive, tolC growth inh inactive and Ecoli WT expand inactive.
For CCc1nnc(NC(=O)CSc2ncnc3c2cnn3-c2ccc(OC)cc2)s1 the results were CD11b adhes enh inactive, Mac1 fbg inh inactive, Ecoli WT expand inactive and Pyk2 oligo antag inactive.
For CC(=O)N(C(C)=O)S(=O)(=O)c1ccc(N=NN2CCOCC2)cc1 the results were Pyk2 oligo antag inactive.
Screening Cc1ccc(-c2nc(NC(=O)CSc3nnc4scc(-c5ccccc5)n34)ns2)cc1 returned tolC growth inh inactive.
Screening O=C(O)/C=C/C(=O)Nc1ccccc1SC(F)(F)F returned Pyk2 oligo antag inactive.
`CCCN1/C(=C2/SC(=S)N(CC)C2=O)C=Cc2ccccc21` gave CD11b adhes enh inactive, Mac1 fbg inh inactive, Ecoli WT expand inactive and Pyk2 oligo antag -3.14.
For COc1c(N2CCNC(C)C2)c(F)cc2c(=O)c(C(=O)O)cn(C3CC3)c12 (stereo unspecified) the results were tolC growth inh 97.
`O=C(NCc1ccccc1C(F)(F)F)C1CC(c2ccccc2[N+](=O)[O-])=NO1` (stereo unspecified) gave Ecoli WT expand inactive.
`O=C(Nc1nc(-c2ccccn2)cs1)c1ccc(Cl)s1` gave CD11b adhes enh inactive, Mac1 fbg inh inactive, tolC growth inh 100.0 and Ecoli WT expand inactive.

Bioassay records as filed in PubChem.
